Inconclusive results are not listed.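 The calls were made as follows, unless noted: active = viability increase at or above a cutoff of the median across tested compounds plus 3 SD (cut at about 8.5% in these data, passing the limit was not always enough); inconclusive = some gains above the cutoff, reason not given; inactive = the rest.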
Tests used:
[1] = S. cerevisiae growth inhibition in permissive medium (OD615), pilot counter-assay for S. cerevisiae lifespan shortening project, permissive growth control (AID 705;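 active = growth inhibition above 25% in both replicates, a cutoff set 3 SD above the mean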); conditions: OD615, 24 h, at 10 µM, active compounds read high
Method in brief: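 System: S. cerevisiae with engineered DeaD lifespan system. Medium: SC raffinose/galactose permissive medium. Doses: single compound dose of 10 µM, 0.25% DMSO final. Schedule: 24 h exposure, 30 °C. Measured by: OD615 turbidity read. Read-out: growth inhibition.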

[2] = S. cerevisiae growth inhibition in restrictive medium, OD615, pilot screen, restrictive growth control, yeast lifespan reduction project (AID 706;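 active = growth inhibition above a set limit, 3 SD over mean compound inhibition, in both replicates, cut at about 43% in these data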;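 also: modified DeaD lifespan yeast strain shifted to restrictive glucose medium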); conditions: OD615, 48 h, at 10 µM, active compounds read high
Method in brief: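 Assay system – genetically modified Saccharomyces cerevisiae, DeaD replicative lifespan assay strain · Medium – CSMM-D glucose medium · Doses – 10 µM compound, 0.25% DMSO · Times – 4 h pre-incubation, 48 h exposure at 30 °C · Signal – optical density at 615 nm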

[3] = doxorubicin toxicity protection in MRP-1 cells – H69AR cells, CellTiter-Glo, duplicate, MRP-1 activator project, pilot screen (AID 807); conditions: H69AR viability with doxorubicin, CellTiter-Glo luminescence; at 10 µM; active compounds read high;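 also: compound pretreatment 18-22 h then 72 h combined with doxorubicin; 0% = doxorubicin alone and 100% = vehicle without doxorubicin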
[4] = viability of HCT116 without oncogenic beta-catenin – human colon tumor cells, pilot screen (AID 823;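 active = cell viability at or below a set limit in both duplicate runs, the limit being the all-compound median minus 4 SD, cut at about 23% in these data, passing the limit was not always enough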;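 also: 0% = wells killed by 20 µM Hyamine and 100% = untreated DMSO cell wells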); conditions: HCT116 beta-catenin knockout viability, CellTiter-Glo, 60 h; at 10 µM; active compounds read low
[5] = viability of PTEN-null HCT116 cells – cell-based, HCT116 clonal line, CellTiter-Glo, pilot screen (AID 824;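 active = viability at or below 27.92% in each of two runs, the all-compound median minus 4 SD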;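 also: 0% = 20 µM Hyamine control and 100% = vehicle cell control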); conditions: HCT116 PTEN-deleted viability, 60 h, at 10 µM, active compounds read low
[6] = RAM pathway blockade in budding yeast – dse1pr::URA3 reporter, 5-FOA selection, pilot screen (AID 869;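 active = inhibition over a set limit, the all-compound mean plus 3 SD, in both replicate runs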;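 also: 0% = DMSO wells with no growth and 100% = 10 µM 1-NA-PP1 with full growth; RAM network block rescues cells from 5-FOA so hits raise OD615 growth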); conditions: S. cerevisiae dse1pr::URA3 5-FOA growth, OD615, 2 d; at 10 µM; active compounds read high; strain carries analog-sensitive mutant Cbk1 kinase
[7] = RAM signaling pathway blockade in yeast – S. cerevisiae, Pdr1DBD-CYC8 efflux-inhibited sensitized strain, primary screen (AID 1298;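 active = RAM network inhibition above 8.4% in each of two replicates, 3 SD over the compound average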;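 also: 0% = DMSO untreated cells without growth and 100% = 10 µM 1-NA-PP1 full growth; higher means more yeast growth rescued from 5-FOA killing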); conditions: S. cerevisiae cbk1-as DSE1-URA3 strain, 5-FOA growth OD615, 2 d; at 50 µM; active compounds read high

COc1cc(Br)cc(-c2nc3c(c(=O)[nH]c(=O)n3Cc3ccccc3)n2C)c1O
inactive: growth inhibition [1] 3.34% | growth inhibition [2] -0.8% | viability increase [3] -1.31% | viability [4] 89.6% | viability [5] 87.6% | inhibition [6] 2.02% | RAM network inhibition [7] 3.23%

Cc1cc(Nc2cccc(C)c2C)n2nc(C)nc2n1
inactive: growth inhibition [1] -17% | growth inhibition [2] -8.21% | viability increase [3] -1.13% | viability [4] 102% | viability [5] 98.3% | inhibition [6] 1.25% | RAM network inhibition [7] 3.39%

O=C(CCSCCC(=O)NCc1cccs1)NCc1cccs1
inactive: growth inhibition [1] -5.92% | growth inhibition [2] 3.44% | viability increase [3] -1.73% | viability [4] 94.5% | viability [5] 96.3% | inhibition [6] 3.47% | RAM network inhibition [7] 2.86%

O=C(NCc1ccc(F)cc1)c1cc2n(n1)C(C(F)(F)F)CC(C1CC1)N2 (stereo unspecified)
inactive: growth inhibition [1] -4.54% | growth inhibition [2] -7.74% | viability increase [3] -0.43% | viability [4] 106% | viability [5] 96% | inhibition [6] 4.14% | RAM network inhibition [7] 4.9%

CN(C)C(=O)N1CCC(C(=O)NCc2ccc(F)cc2)CC1
inactive: growth inhibition [1] 4.29% | growth inhibition [2] 9.94% | viability increase [3] -1.51% | viability [4] 104% | viability [5] 94.7% | inhibition [6] 0.865% | RAM network inhibition [7] 5.08%

COc1ccc(C2C(C(=O)N3CCOCC3)CCC(=O)N2c2cc(OC)c(OC)c(OC)c2)cc1 (stereo unspecified)
inactive: growth inhibition [1] -10.2% | growth inhibition [2] -12.3% | viability increase [3] -0.09% | viability [4] 99.7% | viability [5] 102% | inhibition [6] 0.705% | RAM network inhibition [7] 1.3%

O=C(CCS(=O)(=O)c1cccc2nonc12)N1CCOCC1
inactive: growth inhibition [1] -6.54% | growth inhibition [2] -14.3% | viability increase [3] -2.16% | viability [4] 88% | viability [5] 100% | inhibition [6] 2.56% | RAM network inhibition [7] 2.65%

CCN(CC)c1ccc(NC(=O)CN2C(=O)CSc3ncccc32)c(C)c1
inactive: growth inhibition [1] 1.52% | growth inhibition [2] -5.94% | viability increase [3] 0.51% | viability [4] 45.2% | viability [5] 66% | inhibition [6] 1.34% | RAM network inhibition [7] 6.12%

O=C(CSc1ccccc1)NCc1cccnc1
inactive: growth inhibition [1] -4.86% | growth inhibition [2] -3.68% | viability increase [3] -1.64% | viability [4] 99.5% | viability [5] 97% | inhibition [6] 0.995% | RAM network inhibition [7] 0.53%

Cc1cccc(OCc2nnc(SCC(=O)NCCc3ccccc3)o2)c1
inactive: growth inhibition [1] -3.83% | growth inhibition [2] -15.6% | viability increase [3] -1.67% | viability [4] 98% | viability [5] 95.2% | inhibition [6] 3.1% | RAM network inhibition [7] 1.99%

Cc1[nH]c2ccccc2c1SCCN
inactive: growth inhibition [1] -9.76% | growth inhibition [2] -12.4% | viability increase [3] -5.96% | viability [4] 73.9% | viability [5] 62.9% | inhibition [6] 2.34% | RAM network inhibition [7] 1.7%

COc1ccc(OC)c2[nH]c(=O)c(CCNC(C)=O)cc12
inactive: growth inhibition [1] -6.6% | growth inhibition [2] 3.73% | viability increase [3] -0.39% | viability [4] 109% | viability [5] 104% | inhibition [6] 2.21% | RAM network inhibition [7] 1.88%

Cc1ccc(S(=O)(=O)N2CCC(C(=O)N[C@@H](C)C(=O)NC3CCCCC3)CC2)cc1
inactive: growth inhibition [1] -10.2% | growth inhibition [2] -17.1% | viability increase [3] 3.71% | viability [4] 97.7% | viability [5] 99.8% | inhibition [6] 2.49% | RAM network inhibition [7] 4.41%

COc1ccc(NCCNc2ccc(OC)cc2)cc1
inactive: growth inhibition [1] 5.4% | growth inhibition [2] 7.97% | viability increase [3] -0.82% | viability [4] 58.9% | viability [5] 59.5% | inhibition [6] 0.6% | RAM network inhibition [7] 6.32%

O=C(C1CCCN(S(=O)(=O)c2cccc3cccnc23)C1)N1CCc2ccccc21 (stereo unspecified)
inactive: growth inhibition [1] -2.7% | growth inhibition [2] -3.75% | viability increase [3] -5.63% | viability [4] 68.7% | viability [5] 66.7% | inhibition [6] 1.5% | RAM network inhibition [7] 3.58%

O=C(C1CC1)N1CCc2cc(Br)cc(S(=O)(=O)NCc3ccccn3)c21
inactive: growth inhibition [1] -8.05% | growth inhibition [2] -19% | viability increase [3] -1.89% | viability [4] 99.2% | viability [5] 96.9% | inhibition [6] 1.32% | RAM network inhibition [7] 5.17%

CCS(=O)(=O)n1nc(-c2ccccc2)cc1N
inactive: growth inhibition [1] -3.12% | growth inhibition [2] -16.4% | viability increase [3] -1.52% | viability [4] 98.7% | viability [5] 96.7% | inhibition [6] 0.555% | RAM network inhibition [7] 1.53%

CCn1c(C(C)NC(=O)Cc2ccccc2)nc2ccccc21 (stereo unspecified)
inactive: growth inhibition [1] -12.2% | growth inhibition [2] -17.6% | viability increase [3] -1.21% | viability [4] 99.6% | viability [5] 96% | inhibition [6] 1.83% | RAM network inhibition [7] 4.91%

Reference: PubChem BioAssay
